By inhibition is commonly meant the relative decrease from the control value, in per cent. The pIC50 is −log10 of the IC50, conventionally taken in molar units. Lower therefore signals a large IC50.

The values below come from ChEMBL document CHEMBL3526133, “Identifying a selective substrate and inhibitor pair for the evaluation of CYP2J2 activity” (Drug Metab Dispos, 2012).

The structures appear in SMILES notation. pIC50: −log10 of the molar value.

For series [1], the target named is T1, Cytochrome P450 2J2 (Homo sapiens, UniProt P51589).
T1 sequence (P51589 whole entry): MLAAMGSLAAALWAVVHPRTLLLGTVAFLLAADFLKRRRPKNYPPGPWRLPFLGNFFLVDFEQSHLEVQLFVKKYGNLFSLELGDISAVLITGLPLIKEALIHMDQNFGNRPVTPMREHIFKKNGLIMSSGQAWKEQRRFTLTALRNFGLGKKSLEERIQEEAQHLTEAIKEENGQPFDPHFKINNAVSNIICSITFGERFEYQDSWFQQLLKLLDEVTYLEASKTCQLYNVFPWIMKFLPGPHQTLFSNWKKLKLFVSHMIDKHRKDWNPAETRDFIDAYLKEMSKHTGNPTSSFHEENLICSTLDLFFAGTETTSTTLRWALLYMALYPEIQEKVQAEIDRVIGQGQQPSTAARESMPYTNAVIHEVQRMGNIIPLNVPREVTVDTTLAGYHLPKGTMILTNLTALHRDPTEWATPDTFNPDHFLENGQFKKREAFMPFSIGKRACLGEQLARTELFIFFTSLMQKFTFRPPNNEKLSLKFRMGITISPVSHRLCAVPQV
The series is described as follows: Drug metabolism in human liver microsomes assessed as CYP2J2-mediated compound formation treated with amiodarone at 1 uM after 5 to 45 mins by LC-MS/MS analysis. The series is classed as ADME. In general terms: Microsomes from liver hold many membrane-bound enzymes, among them those of drug oxidation.

Series [2] concerns the target Cytochrome P450 3A4 (Homo sapiens, UniProt P08684). Nature of the series: Drug metabolism assessed as recombinant CYP3A4 (unknown origin)-mediated compound formation treated with amiodarone at 1 uM after 5 to 45 mins by LC-MS/MS analysis. Particulars: recombinant enzyme. It is filed as ADME. The essentials:
(§1)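 Preincubated, then started with NADPH-regenerating system (1 mM NADPH final). Aliquots taken at 0, 5, 10, 20, 30, 45 min and quenched in acetonitrile with internal standard. No-NADPH controls included. Products measured by LC-MS/MS.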

Series [3] in a line: Retention time in potassium phosphate buffer treated with amiodarone hydrochloride at 30 uM by HPLC analysis. The series is classed as physicochemical.
The target in series [4] is T1, Cytochrome P450 2J2. The series is described as follows: Drug metabolism assessed as recombinant CYP2J2 (unknown origin)-mediated compound formation treated with amiodarone at 1 uM after 5 to 45 mins by LC-MS/MS analysis. The series is classed as ADME. The settings on record: recombinant enzyme. The essentials:
as §1

Series [5] deals with T2, CYP2J2 (Homo sapiens, UniProt P51589).
T2 sequence (P51589 whole entry): T1 sequence (P51589 whole entry)
Nature of the series: in vitro.

Series [6] concerns the target T3, CYP2C8 (Homo sapiens, UniProt P10632).
T3 sequence (P10632 whole entry): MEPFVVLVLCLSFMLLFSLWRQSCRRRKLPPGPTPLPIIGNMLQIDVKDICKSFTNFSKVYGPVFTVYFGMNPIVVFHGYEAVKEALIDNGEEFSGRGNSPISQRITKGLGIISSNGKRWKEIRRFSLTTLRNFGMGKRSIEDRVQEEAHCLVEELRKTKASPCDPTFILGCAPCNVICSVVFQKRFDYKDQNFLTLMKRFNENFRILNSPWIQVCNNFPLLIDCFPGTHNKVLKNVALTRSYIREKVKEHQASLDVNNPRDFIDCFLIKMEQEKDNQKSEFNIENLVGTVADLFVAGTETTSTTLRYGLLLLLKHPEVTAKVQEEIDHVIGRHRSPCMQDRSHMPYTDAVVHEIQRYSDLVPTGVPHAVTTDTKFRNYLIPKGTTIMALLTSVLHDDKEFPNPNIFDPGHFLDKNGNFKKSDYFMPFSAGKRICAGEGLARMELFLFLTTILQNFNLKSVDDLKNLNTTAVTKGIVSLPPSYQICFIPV
The series is described as follows: in vitro. The settings on record: human liver microsomes, probe paclitaxel (metabolite formation).

Series [7] deals with T2, CYP2J2. The series is described as follows: in vitro. The settings on record: recombinant enzyme.
Series [8] deals with CYP2C9 (Homo sapiens, UniProt P11712). The series is described as follows: Inhibition of CYP2C9-mediated diclofenac metabolite formation in human liver microsomes at 0.3 uM after 8 mins by LC-MS/MS analysis relative to control. It is filed as ADME. Particulars: probe diclofenac (metabolite formation). An outline of the steps: (§2)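 Pooled HLM with probe cocktail: phenacetin 10 µM, paclitaxel 5 µM, diclofenac 5 µM, S-mephenytoin 40 µM, dextromethorphan 5 µM, midazolam 2 µM. […] Preincubated 15 min, then started with NADPH-regenerating system (1 mM NADPH). Reaction run 8 min, quenched in acetonitrile with internal standard. Metabolites measured by LC-MS/MS; % inhibition given as mean ± S.D.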
Sequence of CYP2C9 (P11712 whole entry): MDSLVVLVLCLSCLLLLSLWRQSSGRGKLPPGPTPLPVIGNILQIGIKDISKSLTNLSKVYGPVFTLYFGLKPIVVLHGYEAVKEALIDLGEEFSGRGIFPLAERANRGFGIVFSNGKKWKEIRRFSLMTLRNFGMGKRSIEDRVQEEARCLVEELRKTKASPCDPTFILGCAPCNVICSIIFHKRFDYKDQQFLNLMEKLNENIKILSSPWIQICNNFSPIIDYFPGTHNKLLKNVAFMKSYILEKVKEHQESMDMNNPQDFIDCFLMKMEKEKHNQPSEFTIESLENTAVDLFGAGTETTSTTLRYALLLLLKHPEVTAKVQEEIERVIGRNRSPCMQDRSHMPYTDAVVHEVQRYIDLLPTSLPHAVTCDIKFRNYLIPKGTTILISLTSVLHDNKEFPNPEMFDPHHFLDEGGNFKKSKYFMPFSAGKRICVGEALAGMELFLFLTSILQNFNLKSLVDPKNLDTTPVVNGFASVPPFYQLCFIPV

Series [9] concerns the target CYP3A4 (Homo sapiens, UniProt P08684). Nature of the series: Inhibition of CYP3A4-mediated midazolam metabolite formation in human liver microsomes at 0.3 uM after 8 mins by LC-MS/MS analysis relative to control. The series is classed as ADME. Particulars: probe midazolam (metabolite formation). The essentials: as §2
Series [10] has as its target Cytochrome P450 2C19 (Homo sapiens, UniProt P33261).
Series [11] has as its target T4, CYP1A2 (Homo sapiens, UniProt P05177).
T4 sequence (P05177 whole entry): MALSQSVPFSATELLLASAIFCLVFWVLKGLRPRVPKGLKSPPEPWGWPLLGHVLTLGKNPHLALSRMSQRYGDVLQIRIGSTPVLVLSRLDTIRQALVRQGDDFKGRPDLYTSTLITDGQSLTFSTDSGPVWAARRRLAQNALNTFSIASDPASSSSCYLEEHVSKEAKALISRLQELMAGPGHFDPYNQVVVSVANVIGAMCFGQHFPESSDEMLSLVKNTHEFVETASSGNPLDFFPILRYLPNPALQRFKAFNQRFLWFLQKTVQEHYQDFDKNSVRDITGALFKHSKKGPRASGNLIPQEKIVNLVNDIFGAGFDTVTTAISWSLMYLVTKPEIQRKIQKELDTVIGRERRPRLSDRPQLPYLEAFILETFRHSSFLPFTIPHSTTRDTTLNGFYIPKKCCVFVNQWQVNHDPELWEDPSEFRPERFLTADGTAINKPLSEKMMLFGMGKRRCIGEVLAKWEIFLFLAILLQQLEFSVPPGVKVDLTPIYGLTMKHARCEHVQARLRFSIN
Nature of the series: Inhibition of CYP1A2-mediated phenacetin metabolite formation in human liver microsomes at 0.3 uM after 8 mins by LC-MS/MS analysis relative to control. It is filed as ADME. The settings on record: probe phenacetin (metabolite formation). The essentials:
as §2

The target in series [12] is T1, Cytochrome P450 2J2. The series is described as follows: Drug metabolism in human liver microsomes assessed as CYP2J2-mediated astemizole O-demethylation measured per pmol protein at 0.3 uM after 5 mins by LC-MS/MS analysis. It is filed as ADME.
The target in series [13] is T5, Cytochrome P450 2C8 (Homo sapiens, UniProt P10632).
T5 sequence (P10632 whole entry): T3 sequence (P10632 whole entry)

Series [14] deals with T6, Cytochrome P450 1A2 (Homo sapiens, UniProt P05177).
T6 sequence (P05177 whole entry): T4 sequence (P05177 whole entry)

The target in series [15] is Cytochrome P450 2D6 (Homo sapiens, UniProt P10635).
Sequence of Cytochrome P450 2D6 (P10635 whole entry): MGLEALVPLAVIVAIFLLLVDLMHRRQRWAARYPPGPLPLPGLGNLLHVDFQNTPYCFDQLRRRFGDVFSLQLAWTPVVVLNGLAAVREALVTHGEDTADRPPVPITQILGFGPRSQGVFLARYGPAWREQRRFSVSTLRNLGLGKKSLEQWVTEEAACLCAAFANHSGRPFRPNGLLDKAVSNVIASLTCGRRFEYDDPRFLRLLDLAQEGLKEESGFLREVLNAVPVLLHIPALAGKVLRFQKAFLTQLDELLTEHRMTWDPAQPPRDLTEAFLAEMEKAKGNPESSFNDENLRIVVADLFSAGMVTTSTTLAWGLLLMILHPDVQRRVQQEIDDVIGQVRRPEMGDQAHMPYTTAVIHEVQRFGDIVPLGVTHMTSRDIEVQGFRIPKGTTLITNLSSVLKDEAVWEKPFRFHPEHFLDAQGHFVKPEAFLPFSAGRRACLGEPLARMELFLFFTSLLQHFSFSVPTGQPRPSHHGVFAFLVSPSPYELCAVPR
Series [16] deals with Cytochrome P450 2C9 (Homo sapiens, UniProt P11712).
Sequence of Cytochrome P450 2C9 (P11712 whole entry): as the sequence (P11712 whole entry) above
The target of series [17] is CYP2D6 (Homo sapiens, UniProt P10635). The series is described as follows: Inhibition of CYP2D6-mediated dextromethorphan metabolite formation in human liver microsomes at 0.3 uM after 8 mins by LC-MS/MS analysis relative to control. The series is classed as ADME. Particulars: probe dextromethorphan (metabolite formation). An outline of the steps:
as §2

In series [18] the target is CYP2C19 (Homo sapiens, UniProt P33261). The series is described as follows: Inhibition of CYP2C19-mediated S-mephenytoin metabolite formation in human liver microsomes at 0.3 uM after 8 mins by LC-MS/MS analysis relative to control. Particulars: probe S-mephenytoin (metabolite formation). The series is classed as ADME. The essentials:
as §2

The target in series [19] is T3, CYP2C8. The series is described as follows: Inhibition of CYP2C8-mediated paclitaxel metabolite formation in human liver microsomes at 0.3 uM after 8 mins by LC-MS/MS analysis relative to control. It is filed as ADME. The settings on record: probe paclitaxel (metabolite formation). The essentials:
as §2

Sequence of CYP2D6 (P10635 whole entry): as the sequence (P10635 whole entry) above
Sequence of Cytochrome P450 3A4 (P08684 whole entry): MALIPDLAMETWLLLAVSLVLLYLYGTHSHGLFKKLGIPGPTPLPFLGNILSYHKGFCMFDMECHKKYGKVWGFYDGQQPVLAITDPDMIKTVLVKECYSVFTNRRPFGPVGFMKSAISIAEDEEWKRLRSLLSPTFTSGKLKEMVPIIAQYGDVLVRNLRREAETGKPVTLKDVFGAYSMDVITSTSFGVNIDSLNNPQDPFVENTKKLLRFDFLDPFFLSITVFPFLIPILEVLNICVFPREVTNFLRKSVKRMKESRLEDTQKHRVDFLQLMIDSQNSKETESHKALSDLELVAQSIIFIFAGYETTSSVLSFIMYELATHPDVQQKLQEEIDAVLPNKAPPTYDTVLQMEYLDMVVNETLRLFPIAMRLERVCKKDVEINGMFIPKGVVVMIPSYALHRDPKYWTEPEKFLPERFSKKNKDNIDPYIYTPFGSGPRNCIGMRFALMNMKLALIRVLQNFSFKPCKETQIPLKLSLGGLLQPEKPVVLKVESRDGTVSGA
Sequence of CYP3A4 (P08684 whole entry): as above
Sequence of Cytochrome P450 2C19 (P33261 whole entry): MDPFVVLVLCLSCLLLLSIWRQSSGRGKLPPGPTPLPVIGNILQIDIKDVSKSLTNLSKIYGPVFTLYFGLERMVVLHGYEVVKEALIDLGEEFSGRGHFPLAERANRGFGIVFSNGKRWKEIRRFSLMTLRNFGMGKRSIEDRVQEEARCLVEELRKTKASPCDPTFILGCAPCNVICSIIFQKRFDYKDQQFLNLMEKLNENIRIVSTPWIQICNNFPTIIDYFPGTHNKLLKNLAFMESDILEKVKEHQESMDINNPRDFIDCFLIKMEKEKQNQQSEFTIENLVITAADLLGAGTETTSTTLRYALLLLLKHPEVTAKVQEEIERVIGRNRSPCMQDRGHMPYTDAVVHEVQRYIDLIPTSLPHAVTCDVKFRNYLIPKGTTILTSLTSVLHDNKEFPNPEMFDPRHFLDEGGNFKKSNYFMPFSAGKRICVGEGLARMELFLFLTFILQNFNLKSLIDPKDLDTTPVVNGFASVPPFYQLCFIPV
Sequence of CYP2C19 (P33261 whole entry): as above

Regarding `CCN(CC)CCOc1c(I)cc(C(=O)c2c(CCC(C)O)oc3ccccc23)cc1I` (stereo not given), the Drug metabolism result in series [1], in [2] and in series [4] was “metabolite_detected” each time. In addition, the Retention_time in series [3] is 13.2 min.

Regarding `CCCCc1oc2ccccc2c1C(=O)c1cc(I)c(OCCN(CC)CC)c(I)c1` [AMIODARONE], the activity at 5 min, 30 µM in series [5] (recombinant enzyme) was determined as 39%; in series [7] it was 18.7%. The inhibition at 8 min, 5 µM in [6] was determined as 32.7%.

Take `COc1ccc(CCN2CCC(Nc3nc4ccccc4n3Cc3ccc(F)cc3)CC2)cc1` [ASTEMIZOLE]: the inhibition at 8 min, 0.3 µM in series [8] is -2.7%; in [9], 20.3%; in [11], -0.6%; in [17] it was 8.5%; in [18], 6%; in [19] it was 1.1%. For the same compound, the negative logarithm of the IC50 (pIC50) in series [10] is 4.86; in [13] it was less than 4.52; in [14] it was less than 4.52; in series [15], less than 4.52; in series [16], less than 4.52. In addition, in series [12], the Drug metabolism came to 32 pmol/min. In addition, in series [5] (recombinant CYP2J2, probe terfenadine (hydroxylation)), the activity at 5 min, 30 µM was found to be 8.3%.
